The values that follow come from ChEMBL document CHEMBL4382271, “Eucalypglobulusals A-J, Formyl-Phloroglucinol-Terpene Meroterpenoids from Eucalyptus globulus Fruits” (J Nat Prod, 2018).

Calls of active or inactive are those of the source. The calls are words filed in the database; no cut-off is given here.

For test [1], the target named is T1, DNA topoisomerase I (Bos taurus) (UniProt F1MN93).
T1 sequence (whole entry): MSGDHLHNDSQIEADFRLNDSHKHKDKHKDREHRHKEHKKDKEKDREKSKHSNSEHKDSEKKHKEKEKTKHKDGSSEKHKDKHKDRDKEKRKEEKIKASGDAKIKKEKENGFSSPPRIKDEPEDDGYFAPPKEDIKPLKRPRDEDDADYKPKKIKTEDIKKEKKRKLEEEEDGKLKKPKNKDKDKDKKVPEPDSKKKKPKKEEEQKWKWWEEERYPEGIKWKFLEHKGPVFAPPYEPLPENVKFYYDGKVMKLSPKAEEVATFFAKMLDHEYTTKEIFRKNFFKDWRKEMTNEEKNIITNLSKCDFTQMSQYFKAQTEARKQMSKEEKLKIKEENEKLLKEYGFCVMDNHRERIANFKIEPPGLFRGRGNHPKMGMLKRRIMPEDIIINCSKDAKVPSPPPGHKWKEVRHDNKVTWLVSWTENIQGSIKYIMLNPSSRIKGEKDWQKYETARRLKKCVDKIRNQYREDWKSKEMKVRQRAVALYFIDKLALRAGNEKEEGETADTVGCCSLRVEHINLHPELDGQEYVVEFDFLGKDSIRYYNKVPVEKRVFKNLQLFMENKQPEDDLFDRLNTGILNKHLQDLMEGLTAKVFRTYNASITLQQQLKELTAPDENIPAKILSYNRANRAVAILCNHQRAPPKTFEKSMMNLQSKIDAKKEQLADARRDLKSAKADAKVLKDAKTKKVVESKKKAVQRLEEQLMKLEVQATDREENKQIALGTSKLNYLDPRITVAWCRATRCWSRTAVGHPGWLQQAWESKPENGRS
Put plainly: Inhibition of calf thymus topoisomerase-1-mediated relaxed pBR322 DNA unwinding at 25 uM preincubated with DNA for 10 mins followed by enzyme addition and measured after 30 mins by agarose gel electrophoresis assay. In outline:
(§1)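 Top1-mediated unwinding assay with ethidium bromide, a DNA intercalator, as positive control. It tests whether compounds unwind DNA by intercalation.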

Test [2] deals with T1, DNA topoisomerase I (Bos taurus). As to the kind of experiment: Inhibition of calf thymus topoisomerase-1-mediated supercoiled pBR322 DNA unwinding at 25 uM preincubated with DNA for 10 mins followed by enzyme addition and measured after 30 mins by agarose gel electrophoresis assay. In outline:
as §1

A further test relates to A549. As to the kind of experiment: Cytotoxicity against human A549 cells by MTT assay. The format is functional, cell-based.
For test [3], the target named is T1, DNA topoisomerase I (Bos taurus). As to the kind of experiment: Inhibition of calf thymus topoisomerase-1-mediated supercoiled pBR322 DNA relaxation at 50 uM after 30 mins by agarose gel electrophoresis assay relative to control. In outline:
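Top1-mediated plasmid relaxation run at 50 μM test concentration. Camptothecin (CPT) was included as reference inhibitor. Inhibition was expressed as percentage ranges from gel band intensities.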

Another test relates to HCT-116. Put plainly: Cytotoxicity against human HCT116 cells by MTT assay. The format is functional, cell-based. (Tetrazolium assays rely on reduction of a dye to a coloured formazan, in cell work by metabolically active cells.)
In a further test the test system is CCRF-CEM. As to the kind of experiment: Cytotoxicity against human CCRF-CEM cells by MTT assay. Type of test: functional, cell-based.
A further test deals with DU-145. As to the kind of experiment: Cytotoxicity against human DU145 cells by MTT assay. The format is functional, cell-based.
The next test concerns Huh-7. As to the kind of experiment: Cytotoxicity against human HuH7 cells by MTT assay. The format is functional, cell-based.
Test [4] deals with T1, DNA topoisomerase I (Bos taurus). As to the kind of experiment: Inhibition of calf thymus topoisomerase-1 assessed as reduction in cleavage complex formation by measuring decrease in nicked form DNA using supercoiled pBR322 DNA as substrate after 30 mins by agarose gel electrophoresis assay.

On to `CC(C)C[C@@H](c1c(O)c(C=O)c(O)c(C=O)c1O)[C@@]1(C)CC[C@@H]2[C@@H]1[C@H]1[C@@H](CC[C@@]2(C)O)C1(C)C`, for which the inhibition entry in test [1] and in test [2] was “inactive” each time.
For the molecule `C=C1/C=C/[C@H](C(C)(C)O)C[C@H]2[C@@H](CC(C)C)c3c(O)c(C=O)c(O)c(C=O)c3O[C@]2(C)CCC1`, the half-inhibitory concentration (IC50) is more than 10 µM with A549; more than 10 µM with HCT-116; 3.3 µM in the test with CCRF-CEM; more than 10 µM with DU-145; more than 10 µM in the test on Huh-7. This molecule also gave an inhibition in test [3] of 60 to 89%.
As to `C=C(C)[C@@H]1C=C2[C@@H](C)CC[C@@H](Cc3c(O)c(C=O)c(O)c(C(=O)CC(C)C)c3O)[C@]2(C)CC1`, the IC50 is 5.2 µM in the test with A549; 9.6 µM in the test on HCT-116; more than 10 µM in the test on CCRF-CEM; more than 10 µM in the test on DU-145; more than 10 µM in the test on Huh-7. This molecule also returned an inhibition in [3] of more than 90%.
Consider `CC(C)CC(=O)c1c(O)c(C=O)c(O)c(C[C@@]2(C)CC[C@@H]3[C@@H]2[C@H]2[C@@H](CC[C@@]3(C)O)C2(C)C)c1O` [EUCALYPTIN A], for which the concentration for half-maximal inhibition (IC50) in the test on A549 is 4.9 µM; in the test on HCT-116, 9.6 µM; in the test with CCRF-CEM it was more than 10 µM; in the test on DU-145 it was 8.9 µM; with Huh-7, more than 10 µM. Moreover, the inhibition in test [3] was more than 90%.
`CC(=O)[C@@]12C=C(C(C)C)CC[C@@]1(C)[C@H]([C@@H](CC(C)C)c1c(O)c(C=O)c(O)c(C=O)c1O)C[C@H]2O`: the inhibition entry in test [1] and in test [2] was “inactive” in each case. In test [4], the inhibition entry is “Dose-dependent effect”.
`COc1cc([C@@H]2c3cc4c(cc3[C@@H](O[C@@H]3O[C@@H]5CO[C@@H](C)O[C@H]5[C@H](O)[C@H]3O)[C@H]3COC(=O)[C@H]23)OCO4)cc(OC)c1O` [ETOPOSIDE]: the concentration for half-maximal inhibition (IC50) in the test with A549 is more than 10 µM; in the test with HCT-116, more than 10 µM; in the test with CCRF-CEM, 1.1 µM; in the test with DU-145, more than 10 µM; in the test with Huh-7, 7.4 µM.
With `CC[C@@]1(O)C(=O)OCc2c1cc1n(c2=O)Cc2cc3ccccc3nc2-1` [CAMPTOTHECIN], the 50% inhibitory concentration (IC50) came to 0.04 µM in the test on A549; 0.013 µM in the test with HCT-116; 0.002 µM in the test with CCRF-CEM; 0.016 µM in the test on DU-145; 0.0023 µM in the test on Huh-7. Moreover, the inhibition in test [3] is more than 90%.
On to `CC[n+]1c(-c2ccccc2)c2cc(N)ccc2c2ccc(N)cc21`, for which the inhibition result in [1] and in test [2] was “Active” throughout.
For `CC(C)CC(=O)c1c(O)c(C=O)c(O)c(C[C@@]2(C)CC[C@H]3C2=C[C@H](C(C)(C)O)CC[C@H]3C)c1O`, the concentration for half-maximal inhibition (IC50) in the test with A549 was 5.3 µM; in the test with HCT-116, more than 10 µM; with CCRF-CEM it was 6.9 µM; in the test with DU-145, more than 10 µM; in the test with Huh-7, more than 10 µM. Also, in test [3], the inhibition was more than 90%.

The term inhibition denotes the change of the read-out against control, counted positive when it falls. The term IC50 denotes the point on the concentration scale where inhibition reaches its midpoint.
